ROMK primary = ROMK potassium channel modulators, primary screen, cell-based, thallium flux, MLSMR library; B-score at 10 µM; ATP-sensitive inward rectifier potassium channel 1 (Homo sapiens), P48048; Tet-inducible ROMK, thallium flux fluorescence; actives lie on both sides; hit rate 2% among 130,000;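 active = signal ratio slope over the read window, or its plate-corrected B-score, at least 3 SD from the plate mean, either direction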;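 also: B-score of the F/F0 ratio slope over 7 to 12 s after thallium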
Target sequence (P48048 whole entry, looked up): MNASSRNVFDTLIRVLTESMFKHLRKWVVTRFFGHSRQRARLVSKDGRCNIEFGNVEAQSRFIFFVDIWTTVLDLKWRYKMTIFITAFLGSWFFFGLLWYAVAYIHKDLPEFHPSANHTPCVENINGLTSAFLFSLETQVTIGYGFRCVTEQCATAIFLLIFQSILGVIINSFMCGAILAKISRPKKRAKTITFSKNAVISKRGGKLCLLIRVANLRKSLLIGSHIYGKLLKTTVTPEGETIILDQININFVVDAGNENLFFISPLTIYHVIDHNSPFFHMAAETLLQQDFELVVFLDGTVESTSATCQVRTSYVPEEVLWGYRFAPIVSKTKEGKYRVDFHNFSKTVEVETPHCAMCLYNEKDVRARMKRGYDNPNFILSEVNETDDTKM
HSV replic up = enhancers of HSV replication in host cells, fold increase, host cell viability | hit rate 0.005% among 220,000 | HSV replication augmentation in cells | maximum fold increase | AID 1956, 2009; in the data active = maximum fold increase above about 1.5; inconclusive = no clear call, values can overlap the other calls; tested in PC3 cells
b-catenin transl = modulators of beta-catenin nuclear translocation, primary screen, imaging, HeLa cells, immunofluorescence, high-content; nuclear translocation activity, % at 5 µM; hit rate 0.3% among 190,000; AID 1665, 2009;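 active = nuclear translocation activity above 50% at 5 µM, with a well cell count of 50 or more; inconclusive = wells under 50 cells across six images, flagged as toxic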;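 also: per-cell ratio of nuclear to cytoplasmic median beta-catenin stain intensity; plate controls were DMSO negative control for no effect and GSK-3 inhibitor IX positive control for full effect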
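Test system: human HeLa cells, native beta-catenin. Compound dosing: 5 µM primary single dose, 0.1% DMSO, 0.02–20 µM confirmation series. Incubation: compound exposure 24 h at 37°C. Detection: beta-catenin immunostaining with DAPI counterstain, 20x imaging, 6 fields/well. Read-out basis: Nuclear/cytoplasmic beta-catenin signal ratio, % activation.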
Insulin prom inh = inhibitors of insulin promoter-driven GFP, primary screen, imaging, TRM-6 cells (human fetal islet line), eGFP reporter, cell count; hit rate 0.9% among 130,000; reporter expression induced with tamoxifen; inhibition, % at 2 µM;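 active = inhibition above the mean plus 3 SD, with well images judged a real hit on visual review, cut at about 60% in these data, passing the limit was not always enough; inconclusive = inhibition over the cutoff but images rejected on review; inactive = inhibition not above the cutoff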
MT stabilize HCS = microtubule stabilizers in HeLa cells, primary screen, imaging, high-content imaging; HeLa tubulin immunostaining HCS, 24 h; share of cells brighter than vehicle mean+2SD; hit rate 0.83% among 200,000; % tubulin-high responders, % at 10 µM; AID 2205, 2009;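 active = plate Z-score above 3 for both tubulin-high and condensed-nucleus cell shares, with cell loss under 80%, at 10 µM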;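 also: anti alpha tubulin signal scored within the nucleus-defined area of each cell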
ROMK hit retest = ROMK channel modulator hit retest, confirmation, cell-based, thallium flux, duplicate, resupplied hits; shares compounds with ROMK primary; fluorescence ratio; stronger effect = lower value; normalized thallium flux (F/F0 slope) at 10 µM; hit rate 54% among 3,000; AID 1917, 2009;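 active = Flux at 10 µM at least 3 SD below or above vehicle control mean in one or both replicates; inconclusive = no clear call, values can overlap the other calls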
Starred values were filed as active, the others as inactive; i = inactive; ? = inconclusive; nt = not tested or not shown. A selection: hits, their analogues and other compounds. The true share with any hit is near 2.4%.

SMILES | ROMK primary | HSV replic up | b-catenin transl | Insulin prom inh | MT stabilize HCS | ROMK hit retest
O=C(O)Cc1cc(I)c(Oc2ccc(O)c(I)c2)c(I)c1 | nt | i | nt | 10 | 2 | 0.12*
N#Cc1c2ccc(OCC(N)=O)cc2n2ccccc12 | -3.2* | i | 2 | -60 | 2 | 0.051*
COc1ccc(OC)c2c1sc(=NC(=O)C1COc3ccccc3O1)n2C (stereo unspecified) | -0.33 | i | 0 | nt | nt | nt
Cc1ccccc1Cn1cc(C)c(=O)[nH]c1=O | 2.1* | i | 0 | -12 | 3 | 0.073
COc1ccc(NC(=S)N2CCN(Cc3ccco3)CC2)c(OC)c1 | nt | nt | -2 | nt | 3 | nt
O=C(NCc1ccco1)/C(=C\c1ccco1)NC(=O)c1ccco1 | nt | i | 0 | nt | nt | nt
CCOc1ncccc1C(=O)OCC(=O)c1ccccc1Br | 0.42 | i | 1 | -33 | 5 | nt
CCCCNC(=O)c1ccc2c(c1)N(CC)C(=O)c1ccccc1S2(=O)=O | nt | i | 0 | nt | 5 | nt
O=C(Nc1ccc2c(c1)OCO2)c1ccc(N2CCCC2)c([N+](=O)[O-])c1 | nt | i | 0 | nt | 6 | nt
O=[N+]([O-])c1ccc2nc(CN3CCCCC3)[nH]c2c1 | 0.56 | i | -1 | nt | 3 | nt
CCCCOc1ccc(Br)cc1CSC(=N)N | -4* | i | 9 | 17 | 16 | 0.057*
CN1CCN(c2ccccc2NC(=O)c2ccc(-c3cccc([N+](=O)[O-])c3)o2)CC1 | -2.4* | i | -1 | -20 | 6 | 0.059*
CCOc1ccc(S(=O)(=O)NCCCl)cc1 | 1.4 | i | 2 | nt | 5 | nt
Cc1ccc(NC(=S)NNC(=S)Nc2ccc(C)cc2C)cc1 | 5.3* | i | 52* | nt | 9.8* | 0.087
O=C(NCc1ccc(Cl)cc1)c1cnn2ccccc12 | nt | i | nt | nt | 2 | nt
O=S(=O)(c1cccc(S(=O)(=O)N2CCCC2)c1)c1cccc(S(=O)(=O)N2CCCC2)c1 | -5.7* | i | 0 | nt | 8 | 0.066*
Nc1nc(SCC(=O)Nc2ccc3c(c2)OCO3)n[nH]1 | 0.3 | i | -2 | nt | 6 | nt
O=Cc1c(C(=O)O)n(CC(=O)O)c2ccccc12 | nt | i | 0 | nt | 3 | nt
COc1ccc(/C=N/N2CCN(c3ccccc3OC)CC2)cc1OC | nt | i | 0 | -22 | 3 | nt
Cc1ccc(NC(=O)c2ccc(Nc3ccccc3F)nc2)cc1 | 2.7* | i | -2 | nt | 4 | 0.081
Cc1cc(C)cc(NC(=O)N2CCCC2C(=O)Nc2ccc(-n3cnnn3)c(C)c2)c1 (stereo unspecified) | nt | i | 1 | -53 | 2 | 0.076
CCCn1c(C)cc(C(=O)COC(=O)c2ccc[nH]c2=O)c1C | nt | i | -3 | 24 | 4 | nt
Cc1nc2ccc(NC(=O)c3ccc(S(=O)(=O)N4CCOCC4)cc3)cc2s1 | 3.2* | nt | 5 | 7 | 1 | 0.077
CC(=O)Nc1ccc([C@H]2[C@H](C)CC[C@H]3C(=O)N4[C@@H](CC[C@@H](C)[C@@H]4c4ccc(NC(C)=O)cc4)C(=O)N32)cc1 | 0.24 | nt | -1 | 24 | 3 | nt
Cc1ccc(S(=O)(=O)Nc2ncc(C(F)(F)F)cc2Cl)cc1 | 0.35 | i | 1 | -18 | 3 | nt
SMILES | ROMK primary | HSV replic up | b-catenin transl | Insulin prom inh | MT stabilize HCS | ROMK hit retest
Oc1ccccc1N=Cc1c(O)ccc2ccccc12 | nt | i | -2 | nt | nt | 0.045*
CSc1nc2ccc(S(=O)(=O)NC3CCCCC3)cc2s1 | -2.4* | nt | 5 | 14 | 2 | ?
CN1c2cccc3cccc(c23)N(C)C1(C)C | -0.061 | nt | nt | -6 | 2 | nt
COc1cccc(-c2noc(CCC(=O)NCC3CCCO3)n2)c1 (stereo unspecified) | 1.5 | i | -2 | nt | 1 | nt
Cc1cc(NC(=O)CSc2nnc(C3CC3)n2N)c([N+](=O)[O-])cc1C | 0.36 | i | -4 | 14 | 1 | nt
Cc1cc(NC(=O)CSCC(=O)N(c2ccc(F)cc2)C(C(=O)NC2CCCCC2)c2ccc(O)c(O)c2)no1 (stereo unspecified) | -1.3 | i | 2 | 17 | 3 | nt
CN(CC(=O)Nc1ccc(C(N)=O)cc1)CC(=O)Nc1ccccc1Br | 6.1* | i | 2 | nt | nt | 0.075
